The values below come from ChEMBL document CHEMBL4354867, “Validation and Characterization of Five Distinct Novel Inhibitors of Human Cytomegalovirus” (J Med Chem, 2020).

pEC50: −log10 of the molar value. Calls of active or inactive are those of the source. The calls are words filed in the database; no cut-off is given here.

One series has as its system HFF. The series is described as follows: Cytotoxicity against human HFF cells assessed as reduction in cell viability incubated for 72 hrs or 10 days by MTT assay. It is filed as cell-based. In short, it runs like this:
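MTT assay on uninfected cells exposed to compound for 72 h or 8–10 days, matching the antiviral assay durations. MTT (5 mg/mL stock in PBS) added, then 2–3 h at 37 °C. Formazan absorbance read at 560 nm.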
In general terms: Tetrazolium assays rely on reduction of a dye to a coloured formazan, in cell work by metabolically active cells.

The next series concerns Human alphaherpesvirus 2. The series is described as follows: Antiviral activity against HSV 2 infected in African green monkey Vero cells assessed as reduction in plaque formation incubated for 36 hrs by crystal violet staining based assay. It is filed as functional, organism-based. The settings on record: Human alphaherpesvirus 2, Vero, 36 h; read-out: EC50. In short, it runs like this: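 Plaque reduction in Vero cells: virus adsorbed 60 min, then compound added in a carboxymethylcellulose overlay. Plaques counted after 36 h by crystal violet staining.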

Another series deals with Human gammaherpesvirus 4. The series is described as follows: Antiviral activity against EBV infected in human AKATA cells assessed as reduction in IgG-induced lytic virus replication measured at 48 hrs post-lytic induction by qRT-PCR analysis. In kind it is functional, organism-based. Particulars: human gammaherpesvirus 4, 48 h; read-out: EC50. For orientation: Quantitative PCR measures a nucleic acid by following its amplification.

Series [1] in a line: Antiviral activity against Mouse Cytomegalovirus Smith (ATCC VR-1399) infected in mouse MEF cells assessed as reduction in plaque formation measured after 3 days by crystal violet staining based assay. In kind it is functional, cell-based, Murine cytomegalovirus (strain Smith). The settings on record: Murid betaherpesvirus 1, ATCC VR-1399, MEF, 72 h; read-out: EC50. An outline of the steps: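 Plaque reduction with MCMV Smith in mouse embryonic fibroblasts, with compound in a carboxymethylcellulose overlay. Assay ended at 3 days and plaques counted after crystal violet staining.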

Series [2] has as its system Human betaherpesvirus 5. The series is described as follows: Antiviral activity against pp28-luciferase expressing HCMV Towne infected in human HFF cells assessed as reduction in viral replication treated with compound at 24 hrs post viral infection at MOI of 1 PFU/cell and measured after 3 days by luciferase reporter gene assay. The settings on record: strain Towne. In kind it is functional, organism-based. An outline of the steps:
(§1)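 Time-of-addition in HFFs infected with HCMV Towne (MOI 1). Add-on: compound added at 0, 6, 24 or 48 hpi. Removal: compound added right after infection and washed out after 0, 6, 24 or 48 h. Luciferase read at 72 hpi.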
For orientation: In a reporter assay the amount or activity of a reporter protein is the signal.

Series [3] has as its system Human betaherpesvirus 5. The series is described as follows: Antiviral activity against pp28-luciferase expressing HCMV Towne infected in human HFF cells assessed as reduction in viral replication treated with compound immediately after viral infection at MOI of 1 PFU/cell followed by compound washout after 6 hrs and measured after 3 days by luciferase reporter gene assay. Particulars: strain Towne. In kind it is functional. An outline of the steps:
as §1

Series [4] concerns Human betaherpesvirus 5. The series is described as follows: Antiviral activity against HCMV Towne infected in human HFF cells assessed as reduction in viral entry into host cell by measuring nuclear localization of pp65 at 5 uM treated with compound for 24 hrs followed by viral infection at MOI of 0.01 to 1 PFU/cell measured at 2 hrs post infection by immunofluorescence microscopy. The settings on record: strain Towne. It is filed as functional, organism-based. An outline of the steps: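 HFFs on chamber slides pretreated 24 h with compound diluted in serum-free medium, then infected with HCMV Towne for 2 h. Heparin 30 μM as positive entry-block control. Cells methanol-fixed, then stained with anti-pp65 (1:50) and rhodamine anti-mouse IgG, with DAPI. Nuclear pp65 viewed by fluorescence microscopy at 40x; repeated three times.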

Series [5] deals with Human betaherpesvirus 5. The series is described as follows: Antiviral activity against HCMV Towne infected in human HFF cells assessed as reduction in viral DNA replication at 5 uM treated with compound following viral infection at MOI of 0.1 PFU/cell by US17 real time PCR analysis. It is filed as functional, organism-based. Particulars: strain Towne. An outline of the steps:
(§2)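 At set time points supernatants were harvested and cells lysed for DNA. Cell-associated viral DNA and supernatant viral DNA quantified by real-time PCR targeting a 151-bp conserved US17 region.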

The test system of series [6] is Human betaherpesvirus 5. The series is described as follows: Antiviral activity against HCMV Towne infected in human HFF cells assessed as reduction in viral DNA yields in the supernatant at 5 uM treated with compound following viral infection at MOI of 0.1 PFU/cell by US17 real time PCR analysis. In kind it is functional, organism-based. The settings on record: strain Towne. An outline of the steps:
as §2

Regarding `Nc1nc(O)c2ncn(COC(CO)CO)c2n1` [GANCICLOVIR], in the series on HFF, the CC50 is more than 200 µM.

Consider `Nc1nc2c(ncn2COC(CO)CO)c(=O)[nH]1` [GANCICLOVIR], for which the values for the pEC50 (with Human alphaherpesvirus 2; with Human gammaherpesvirus 4; in [1]) were 6.24, 5.28 and 6.02, respectively. Moreover, the result in the series on Human betaherpesvirus 5 [2] and in the series with Human betaherpesvirus 5 [4] was inactive. In addition, the result in the series on Human betaherpesvirus 5 [3], in the series with Human betaherpesvirus 5 [5] and in the series with Human betaherpesvirus 5 [6] was Active.

One may read the CC50 as the concentration giving 50% cytotoxicity. As usually defined, the pEC50 is the negative decadic logarithm of the EC50, by convention in mol/L.
